# Test system: Brassica juncea
# Test: Post-emergence herbicidal activity against Brassica juncea assessed as growth inhibition at emulsified concentrate of 150 g/ai ha after 15 days by greenhouse test
# Type: functional
# Method in brief: (§1)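 About 20 seeds sown 1–3 cm deep, grown at 15–30 °C and 50% RH. Dicot seedlings sprayed postemergence at the two-leaf stage with a 100 g/L emulsifiable concentrate (DMF/Tween-80) diluted in water, 150 g ai/ha. Untreated and solvent controls included. Visual rating at 15 days, three replicates.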
row,SMILES,inhibition (INH)
1,CCOC(=O)CSc1nc2cc(-n3nc(C(C)(C)C)oc3=O)c(F)cc2s1,50%
2,CCOC(=O)C(C)Sc1nc2cc(-n3nc(C(C)(C)C)oc3=O)c(Cl)cc2s1 (stereo not given),50%

# Test system: Polygonum humifusum
# Test: Post-emergence herbicidal activity against Polygonum humifusum assessed as growth inhibition at emulsified concentrate of 75 g/ai ha after 15 days by greenhouse test
# Type: functional
row,SMILES,inhibition (INH)
1,CCOC(=O)CSc1nc2cc(-n3nc(C(C)(C)C)oc3=O)c(F)cc2s1,70%
2,CCOC(=O)C(C)Sc1nc2cc(-n3nc(C(C)(C)C)oc3=O)c(Cl)cc2s1 (stereo not given),60%

# Test system: Eclipta prostrata
# Test: Post-emergence herbicidal activity against Eclipta prostrata assessed as growth inhibition at emulsified concentrate of 75 g/ai ha after 15 days by greenhouse test
# Type: functional
# Method in brief: (§2)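 Compounds were made up as 100 g/L emulsifiable concentrates in DMF with Tween-80, then diluted in water. About 20 seeds were sown 1-3 cm deep in pots and grown in a greenhouse at 15-30 °C and 50% relative humidity. Sprays were applied postemergence at the two-leaf stage. Untreated and DMF + Tween-80 solvent controls were included. Injury was scored visually 15 days after treatment, with three replicates per treatment.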
row,SMILES,inhibition (INH)
1,CCOC(=O)CSc1nc2cc(-n3nc(C(C)(C)C)oc3=O)c(F)cc2s1,0%
2,CCOC(=O)C(C)Sc1nc2cc(-n3nc(C(C)(C)C)oc3=O)c(Cl)cc2s1 (stereo not given),40%

# Test system: Cyperus iria
# Test: Post-emergence herbicidal activity against Cyperus iria assessed as growth inhibition at emulsified concentrate of 37.5 g/ai ha after 15 days by greenhouse test
# Type: functional
row,SMILES,inhibition (INH)
1,CCOC(=O)CSc1nc2cc(-n3nc(C(C)(C)C)oc3=O)c(F)cc2s1,60%
2,CCOC(=O)C(C)Sc1nc2cc(-n3nc(C(C)(C)C)oc3=O)c(Cl)cc2s1 (stereo not given),60%

# Test system: Amaranthus retroflexus
# Test: Post-emergence herbicidal activity against Amaranthus retroflexus assessed as growth inhibition at emulsified concentrate of 37.5 g/ai ha after 15 days by greenhouse test
# Type: functional
# Method in brief: as §2
row,SMILES,inhibition (INH)
1,CCOC(=O)CSc1nc2cc(-n3nc(C(C)(C)C)oc3=O)c(F)cc2s1,50%
2,CCOC(=O)C(C)Sc1nc2cc(-n3nc(C(C)(C)C)oc3=O)c(Cl)cc2s1 (stereo not given),60%

# Test system: Abutilon theophrasti
# Test: Post-emergence herbicidal activity against Abutilon theophrasti (velvetleaf) assessed as growth inhibition at emulsified concentrate of 37.5 g/ai ha after 15 days by greenhouse test
# Type: functional
row,SMILES,inhibition (INH)
1,CCOC(=O)CSc1nc2cc(-n3nc(C(C)(C)C)oc3=O)c(F)cc2s1,0%
2,CCOC(=O)C(C)Sc1nc2cc(-n3nc(C(C)(C)C)oc3=O)c(Cl)cc2s1 (stereo not given),0%

# Test system: Poa annua
# Test: Post-emergence herbicidal activity against Poa annua assessed as growth inhibition at emulsified concentrate of 150 g/ai ha after 15 days by greenhouse test
# Type: functional
# Method in brief: (§3)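 About 20 seeds sown 1–3 cm deep, grown at 15–30 °C and 50% RH. Monocot seedlings sprayed postemergence at the one-leaf stage with a 100 g/L emulsifiable concentrate (DMF/Tween-80) diluted in water, 150 g ai/ha. Untreated and solvent controls included. Visual rating at 15 days, three replicates.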
row,SMILES,inhibition (INH)
1,CCOC(=O)CSc1nc2cc(-n3nc(C(C)(C)C)oc3=O)c(F)cc2s1,0%
2,CCOC(=O)C(C)Sc1nc2cc(-n3nc(C(C)(C)C)oc3=O)c(Cl)cc2s1 (stereo not given),0%

# Test system: Rumex acetosa
# Test: Post-emergence herbicidal activity against Rumex acetosa assessed as growth inhibition at emulsified concentrate of 150 g/ai ha after 15 days by greenhouse test
# Type: functional
row,SMILES,inhibition (INH)
1,CCOC(=O)CSc1nc2cc(-n3nc(C(C)(C)C)oc3=O)c(F)cc2s1,70%
2,CCOC(=O)C(C)Sc1nc2cc(-n3nc(C(C)(C)C)oc3=O)c(Cl)cc2s1 (stereo not given),60%

# Test system: Cyperus iria
# Test: Post-emergence herbicidal activity against Cyperus iria assessed as growth inhibition at emulsified concentrate of 75 g/ai ha after 15 days by greenhouse test
# Type: functional
row,SMILES,inhibition (INH)
1,CCOC(=O)CSc1nc2cc(-n3nc(C(C)(C)C)oc3=O)c(F)cc2s1,70%
2,CCOC(=O)C(C)Sc1nc2cc(-n3nc(C(C)(C)C)oc3=O)c(Cl)cc2s1 (stereo not given),60%

# Test system: Eclipta prostrata
# Test: Post-emergence herbicidal activity against Eclipta prostrata assessed as growth inhibition at emulsified concentrate of 37.5 g/ai ha after 15 days by greenhouse test
# Type: functional
# Method in brief: as §2
row,SMILES,inhibition (INH)
1,CCOC(=O)CSc1nc2cc(-n3nc(C(C)(C)C)oc3=O)c(F)cc2s1,0%
2,CCOC(=O)C(C)Sc1nc2cc(-n3nc(C(C)(C)C)oc3=O)c(Cl)cc2s1 (stereo not given),0%

# Test system: Rumex acetosa
# Test: Post-emergence herbicidal activity against Rumex acetosa assessed as growth inhibition at emulsified concentrate of 75 g/ai ha after 15 days by greenhouse test
# Type: functional
row,SMILES,inhibition (INH)
1,CCOC(=O)CSc1nc2cc(-n3nc(C(C)(C)C)oc3=O)c(F)cc2s1,50%
2,CCOC(=O)C(C)Sc1nc2cc(-n3nc(C(C)(C)C)oc3=O)c(Cl)cc2s1 (stereo not given),30%

# Test system: Brassica juncea
# Test: Post-emergence herbicidal activity against Brassica juncea assessed as growth inhibition at emulsified concentrate of 37.5 g/ai ha after 15 days by greenhouse test
# Type: functional
# Method in brief: as §2
row,SMILES,inhibition (INH)
1,CCOC(=O)CSc1nc2cc(-n3nc(C(C)(C)C)oc3=O)c(F)cc2s1,0%
2,CCOC(=O)C(C)Sc1nc2cc(-n3nc(C(C)(C)C)oc3=O)c(Cl)cc2s1 (stereo not given),0%

# Test system: Echinochloa crus-galli
# Test: Post-emergence herbicidal activity against Echinochloa crus-galli (barnyard grass) assessed as growth inhibition at emulsified concentrate of 150 g/ai ha after 15 days by greenhouse test
# Type: functional
# Method in brief: as §3
row,SMILES,inhibition (INH)
1,CCOC(=O)CSc1nc2cc(-n3nc(C(C)(C)C)oc3=O)c(F)cc2s1,0%
2,CCOC(=O)C(C)Sc1nc2cc(-n3nc(C(C)(C)C)oc3=O)c(Cl)cc2s1 (stereo not given),0%

# Test system: Amaranthus retroflexus
# Test: Post-emergence herbicidal activity against Amaranthus retroflexus assessed as growth inhibition at emulsified concentrate of 75 g/ai ha after 15 days by greenhouse test
# Type: functional
# Method in brief: as §2
row,SMILES,inhibition (INH)
1,CCOC(=O)CSc1nc2cc(-n3nc(C(C)(C)C)oc3=O)c(F)cc2s1,50%
2,CCOC(=O)C(C)Sc1nc2cc(-n3nc(C(C)(C)C)oc3=O)c(Cl)cc2s1 (stereo not given),100%

# Test system: Cyperus iria
# Test: Post-emergence herbicidal activity against Cyperus iria assessed as growth inhibition at emulsified concentrate of 150 g/ai ha after 15 days by greenhouse test
# Type: functional
row,SMILES,inhibition (INH)
1,CCOC(=O)CSc1nc2cc(-n3nc(C(C)(C)C)oc3=O)c(F)cc2s1,70%
2,CCOC(=O)C(C)Sc1nc2cc(-n3nc(C(C)(C)C)oc3=O)c(Cl)cc2s1 (stereo not given),70%

# Test system: Polygonum humifusum
# Test: Post-emergence herbicidal activity against Polygonum humifusum assessed as growth inhibition at emulsified concentrate of 150 g/ai ha after 15 days by greenhouse test
# Type: functional
row,SMILES,inhibition (INH)
1,CCOC(=O)CSc1nc2cc(-n3nc(C(C)(C)C)oc3=O)c(F)cc2s1,80%
2,CCOC(=O)C(C)Sc1nc2cc(-n3nc(C(C)(C)C)oc3=O)c(Cl)cc2s1 (stereo not given),70%

# Test system: Eclipta prostrata
# Test: Post-emergence herbicidal activity against Eclipta prostrata assessed as growth inhibition at emulsified concentrate of 150 g/ai ha after 15 days by greenhouse test
# Type: functional
# Method in brief: as §1
row,SMILES,inhibition (INH)
1,CCOC(=O)CSc1nc2cc(-n3nc(C(C)(C)C)oc3=O)c(F)cc2s1,50%
2,CCOC(=O)C(C)Sc1nc2cc(-n3nc(C(C)(C)C)oc3=O)c(Cl)cc2s1 (stereo not given),70%

# Test system: Amaranthus retroflexus
# Test: Post-emergence herbicidal activity against Amaranthus retroflexus assessed as growth inhibition at emulsified concentrate of 150 g/ai ha after 15 days by greenhouse test
# Type: functional
# Method in brief: as §1
row,SMILES,inhibition (INH)
1,CCOC(=O)CSc1nc2cc(-n3nc(C(C)(C)C)oc3=O)c(F)cc2s1,90%
2,CCOC(=O)C(C)Sc1nc2cc(-n3nc(C(C)(C)C)oc3=O)c(Cl)cc2s1 (stereo not given),100%

# Test system: Abutilon theophrasti
# Test: Post-emergence herbicidal activity against Abutilon theophrasti (velvetleaf) assessed as growth inhibition at emulsified concentrate of 75 g/ai ha after 15 days by greenhouse test
# Type: functional
row,SMILES,inhibition (INH)
1,CCOC(=O)CSc1nc2cc(-n3nc(C(C)(C)C)oc3=O)c(F)cc2s1,0%
2,CCOC(=O)C(C)Sc1nc2cc(-n3nc(C(C)(C)C)oc3=O)c(Cl)cc2s1 (stereo not given),0%

# Test system: Polygonum humifusum
# Test: Post-emergence herbicidal activity against Polygonum humifusum assessed as growth inhibition at emulsified concentrate of 37.5 g/ai ha after 15 days by greenhouse test
# Type: functional
row,SMILES,inhibition (INH)
1,CCOC(=O)CSc1nc2cc(-n3nc(C(C)(C)C)oc3=O)c(F)cc2s1,70%
2,CCOC(=O)C(C)Sc1nc2cc(-n3nc(C(C)(C)C)oc3=O)c(Cl)cc2s1 (stereo not given),40%

# Test system: Abutilon theophrasti
# Test: Post-emergence herbicidal activity against Abutilon theophrasti (velvetleaf) assessed as growth inhibition at emulsified concentrate of 150 g/ai ha after 15 days by greenhouse test
# Type: functional
row,SMILES,inhibition (INH)
1,CCOC(=O)CSc1nc2cc(-n3nc(C(C)(C)C)oc3=O)c(F)cc2s1,0%
2,CCOC(=O)C(C)Sc1nc2cc(-n3nc(C(C)(C)C)oc3=O)c(Cl)cc2s1 (stereo not given),0%

# Test system: Brassica juncea
# Test: Post-emergence herbicidal activity against Brassica juncea assessed as growth inhibition at emulsified concentrate of 75 g/ai ha after 15 days by greenhouse test
# Type: functional
# Method in brief: as §2
row,SMILES,inhibition (INH)
1,CCOC(=O)CSc1nc2cc(-n3nc(C(C)(C)C)oc3=O)c(F)cc2s1,50%
2,CCOC(=O)C(C)Sc1nc2cc(-n3nc(C(C)(C)C)oc3=O)c(Cl)cc2s1 (stereo not given),0%

# Test system: Digitaria sanguinalis
# Test: Post-emergence herbicidal activity against Digitaria sanguinalis (hairy crabgrass) assessed as growth inhibition at emulsified concentrate of 150 g/ai ha after 15 days by greenhouse test
# Type: functional
# Method in brief: as §3
row,SMILES,inhibition (INH)
1,CCOC(=O)CSc1nc2cc(-n3nc(C(C)(C)C)oc3=O)c(F)cc2s1,0%
2,CCOC(=O)C(C)Sc1nc2cc(-n3nc(C(C)(C)C)oc3=O)c(Cl)cc2s1 (stereo not given),0%

# Test system: Rumex acetosa
# Test: Post-emergence herbicidal activity against Rumex acetosa assessed as growth inhibition at emulsified concentrate of 37.5 g/ai ha after 15 days by greenhouse test
# Type: functional
row,SMILES,inhibition (INH)
1,CCOC(=O)CSc1nc2cc(-n3nc(C(C)(C)C)oc3=O)c(F)cc2s1,50%
2,CCOC(=O)C(C)Sc1nc2cc(-n3nc(C(C)(C)C)oc3=O)c(Cl)cc2s1 (stereo not given),0%

# Molecular target: T1, Protoporphyrinogen oxidase (Homo sapiens, UniProt P50336)
# T1 sequence (P50336 whole entry): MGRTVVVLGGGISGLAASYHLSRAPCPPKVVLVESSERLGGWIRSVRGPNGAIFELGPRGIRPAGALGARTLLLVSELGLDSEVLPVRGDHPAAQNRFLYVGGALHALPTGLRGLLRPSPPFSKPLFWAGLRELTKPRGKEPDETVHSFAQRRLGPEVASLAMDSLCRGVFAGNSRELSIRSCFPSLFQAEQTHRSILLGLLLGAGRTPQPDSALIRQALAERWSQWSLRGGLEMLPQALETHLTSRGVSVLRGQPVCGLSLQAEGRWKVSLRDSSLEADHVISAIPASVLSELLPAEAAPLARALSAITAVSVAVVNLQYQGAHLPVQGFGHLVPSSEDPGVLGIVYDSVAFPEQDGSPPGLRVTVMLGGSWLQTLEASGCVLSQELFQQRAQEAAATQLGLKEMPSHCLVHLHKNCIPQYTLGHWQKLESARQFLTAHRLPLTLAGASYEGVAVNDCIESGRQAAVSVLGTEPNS
# Test: Inhibition of Homo sapiens (human) recombinant protoporphyrinogen oxidase expressed in Escherichia coli JM109 assessed as oxidation of protoporphyrinogen IX substrate by fluorescence assay
row,SMILES,Ki
1,CCOC(=O)CSc1nc2cc(-n3nc(C(C)(C)C)oc3=O)c(F)cc2s1,1580 nM
2,CCOC(=O)C(C)Sc1nc2cc(-n3nc(C(C)(C)C)oc3=O)c(Cl)cc2s1 (stereo not given),1690 nM

# Reference: ChEMBL document CHEMBL3045650, “Design, synthesis, and 3D-QSAR analysis of novel 1,3,4-oxadiazol-2(3H)-ones as protoporphyrinogen oxidase inhibitors” (J Agric Food Chem, 2010)
